Laboratory results published in ChEMBL document CHEMBL1154876, “Synthesis and antimicrobial studies on novel sulfonamides containing 4-azidomethyl coumarin” (2010).
Converted amounts (≈) assume the structure as drawn.

Experiments:
Assay type in all cases: functional
[1] = system: Enterococcus faecalis; experiment: Antibacterial activity against Streptococcus faecalis MTCC 3382 after 18 hrs by broth microdilution method; conditions: MTCC 3382, 18 h
[2] = system: Staphylococcus aureus; experiment: Antibacterial activity against Staphylococcus aureus MTCC 3160 after 18 hrs by broth microdilution method; conditions: MTCC 3160, 18 h
[3] = system: Bacillus subtilis; experiment: Antibacterial activity against Bacillus subtilis MTCC 297 after 18 hrs by broth microdilution method; conditions: MTCC 297, 18 h
[4] = system: Pseudomonas aeruginosa; experiment: Antibacterial activity against Pseudomonas aeruginosa MTCC 1034 after 18 hrs by broth microdilution method; conditions: MTCC 1034, 18 h
[5] = system: Klebsiella pneumoniae; experiment: Antibacterial activity against Klebsiella pneumoniae MTCC 3384 after 18 hrs by broth microdilution method; conditions: MTCC 3384, 18 h
[6] = system: Escherichia coli; experiment: Antibacterial activity against Escherichia coli MTCC 1089 after 18 hrs by broth microdilution method; conditions: MTCC 1089, 18 h
[7] = system: Candida albicans; experiment: Antifungal activity against Candida albicans after 48 to 72 hrs by broth microdilution method
How it was run: (§1)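 Test compounds were prepared as 10 mg/ml DMSO stocks and serially diluted twofold in Sabouraud's dextrose broth over 500, 250, 125, 62.5, 31.25, 16, 8, 4, 2 and 1, alongside fluconazole as reference. Plates were inoculated with 1–5 × 10⁴ cfu/ml and held at 25 °C for 48–72 h. The MIC was the lowest concentration showing no visible growth.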

[8] = system: Aspergillus fumigatus; experiment: Antifungal activity against Aspergillus fumigatus after 48 to 72 hrs by broth microdilution method; how it was run: as §1
[9] = system: Aspergillus niger; experiment: Antifungal activity against Aspergillus niger after 48 to 72 hrs by broth microdilution method; how it was run: as §1
[10] = system: Penicillium chrysogenum; experiment: Antifungal activity against Penicillium chrysogenum after 48 to 72 hrs by broth microdilution method; how it was run: as §1
[11] = system: Mucor; experiment: Antifungal activity against Mucor fuscus after 48 to 72 hrs by broth micro dilution method; how it was run: as §1
[12] = system: Fusarium oxysporum; experiment: Antifungal activity against Fusarium oxysporum after 48 to 72 hrs by broth microdilution method; how it was run: as §1

SMILES | MIC [1] [µg/mL] | MIC [2] [µg/mL] | MIC [3] [µg/mL] | MIC [4] [µg/mL] | MIC [5] [µg/mL] | MIC [6] [µg/mL] | MIC [7] [µg/mL] | MIC [8] [µg/mL] | MIC [9] [µg/mL] | MIC [10] [µg/mL] | MIC [11] [µg/mL] | MIC [12] [µg/mL]
Cc1ccc(NS(=O)(=O)c2cc3c(CN=[N+]=[N-])cc(=O)oc3cc2C)cc1C | 8 (≈ 20.1 µM) | 4 (≈ 10 µM) | 31.2 (≈ 78.4 µM) | 125 (≈ 314 µM) | 125 (≈ 314 µM) | 125 (≈ 314 µM) | 8 (≈ 20.1 µM) | 8 (≈ 20.1 µM) | 4 (≈ 10 µM) | 2 (≈ 5.02 µM) | 1 (≈ 2.51 µM) | 1 (≈ 2.51 µM)
Cc1cc([N+](=O)[O-])ccc1NS(=O)(=O)c1cc2c(CN=[N+]=[N-])cc(=O)oc2cc1C | 4 (≈ 9.32 µM) | 16 (≈ 37.3 µM) | 4 (≈ 9.32 µM) | 125 (≈ 291 µM) | 31.2 (≈ 72.8 µM) | 125 (≈ 291 µM) | 16 (≈ 37.3 µM) | 8 (≈ 18.6 µM) | 4 (≈ 9.32 µM) | 2 (≈ 4.66 µM) | 2 (≈ 4.66 µM) | 2 (≈ 4.66 µM)
Cc1cc2oc(=O)cc(CBr)c2cc1S(=O)(=O)Cl | 16 (≈ 45.5 µM) | 16 (≈ 45.5 µM) | 16 (≈ 45.5 µM) | 125 (≈ 356 µM) | 125 (≈ 356 µM) | 125 (≈ 356 µM) | 8 (≈ 22.8 µM) | 4 (≈ 11.4 µM) | 4 (≈ 11.4 µM) | 1 (≈ 2.84 µM) | 1 (≈ 2.84 µM) | 1 (≈ 2.84 µM)
Cc1cc2oc(=O)cc(CN=[N+]=[N-])c2cc1S(=O)(=O)Nc1ccccc1 | 31.2 (≈ 84.4 µM) | 4 (≈ 10.8 µM) | 31.2 (≈ 84.4 µM) | 125 (≈ 337 µM) | 125 (≈ 337 µM) | 125 (≈ 337 µM) | 16 (≈ 43.2 µM) | 8 (≈ 21.6 µM) | 8 (≈ 21.6 µM) | 2 (≈ 5.4 µM) | 4 (≈ 10.8 µM) | 4 (≈ 10.8 µM)
Cc1cc2oc(=O)cc(CN=[N+]=[N-])c2cc1S(=O)(=O)Nc1ccc(Cl)cc1Cl | 1 (≈ 2.28 µM) | 31.2 (≈ 71.1 µM) | 250 (≈ 569 µM) | 2 (≈ 4.55 µM) | 2 (≈ 4.55 µM) | > 500 | 8 (≈ 18.2 µM) | 250 (≈ 569 µM) | 250 (≈ 569 µM) | 62.5 (≈ 142 µM) | 16 (≈ 36.4 µM) | 1 (≈ 2.28 µM)
O=C(O)c1cn(C2CC2)c2cc(N3CCNCC3)c(F)cc2c1=O [CIPROFLOXACIN] | 1 (≈ 3.02 µM) | 1 (≈ 3.02 µM) | 1 (≈ 3.02 µM) | 1 (≈ 3.02 µM) | 1 (≈ 3.02 µM) | – | – | – | – | – | – | –
Cc1ccc(NS(=O)(=O)c2cc3c(CN=[N+]=[N-])cc(=O)oc3cc2C)cc1 | 16 (≈ 41.6 µM) | 16 (≈ 41.6 µM) | 8 (≈ 20.8 µM) | 125 (≈ 325 µM) | 1 (≈ 2.6 µM) | > 500 | 1 (≈ 2.6 µM) | 16 (≈ 41.6 µM) | 4 (≈ 10.4 µM) | 16 (≈ 41.6 µM) | 62.5 (≈ 163 µM) | 1 (≈ 2.6 µM)
COc1ccccc1NS(=O)(=O)c1cc2c(CN=[N+]=[N-])cc(=O)oc2cc1C | 1 (≈ 2.5 µM) | 31.2 (≈ 78 µM) | > 500 | 125 (≈ 312 µM) | 62.5 (≈ 156 µM) | 250 (≈ 624 µM) | 31.2 (≈ 78 µM) | 62.5 (≈ 156 µM) | 16 (≈ 40 µM) | > 500 | 31.2 (≈ 78 µM) | 1 (≈ 2.5 µM)
OC(Cn1cncn1)(Cn1cncn1)c1ccc(F)cc1F [FLUCONAZOLE] | – | – | – | – | – | – | 8 (≈ 26.1 µM) | 8 (≈ 26.1 µM) | 8 (≈ 26.1 µM) | 8 (≈ 26.1 µM) | 8 (≈ 26.1 µM) | 8 (≈ 26.1 µM)
CCOc1ccc(NS(=O)(=O)c2cc3c(CN=[N+]=[N-])cc(=O)oc3cc2C)cc1 | 1 (≈ 2.41 µM) | 2 (≈ 4.83 µM) | > 500 | 62.5 (≈ 151 µM) | 16 (≈ 38.6 µM) | 62.5 (≈ 151 µM) | 16 (≈ 38.6 µM) | > 500 | 250 (≈ 603 µM) | > 500 | 62.5 (≈ 151 µM) | 1 (≈ 2.41 µM)
COc1ccc(NS(=O)(=O)c2cc3c(CN=[N+]=[N-])cc(=O)oc3cc2C)cc1 | 1 (≈ 2.5 µM) | 4 (≈ 9.99 µM) | > 500 | 8 (≈ 20 µM) | 1 (≈ 2.5 µM) | 250 (≈ 624 µM) | 8 (≈ 20 µM) | 2 (≈ 4.99 µM) | 2 (≈ 4.99 µM) | 250 (≈ 624 µM) | 250 (≈ 624 µM) | 1 (≈ 2.5 µM)
Cc1ccc(NS(=O)(=O)c2cc3c(CN=[N+]=[N-])cc(=O)oc3cc2C)c([N+](=O)[O-])c1 | 1 (≈ 2.33 µM) | 16 (≈ 37.3 µM) | 250 (≈ 582 µM) | 16 (≈ 37.3 µM) | 4 (≈ 9.32 µM) | 250 (≈ 582 µM) | 16 (≈ 37.3 µM) | 125 (≈ 291 µM) | 31.2 (≈ 72.8 µM) | 31.2 (≈ 72.8 µM) | 62.5 (≈ 146 µM) | 1 (≈ 2.33 µM)
